TAAR1 antag – antagonists of human TAAR1; Q96RJ0; CHO RD-HGA16 TAAR1, Fluo-8 calcium fluorescence, antagonist; inhibition, % at 3 µM; 1.5% of 360,000 active; AID 624466;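 active = inhibition above a per-plate cutoff, the mean inhibition of test compounds on that plate plus 3 SD, cut at about 49% in these data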;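 also: 0% = DMSO plus EC80 beta-PEA response and 100% = DMSO alone without agonist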
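System: CHO RD-HGA16 cells bearing hTAAR1. Reagent: EC80 β-phenethylamine stimulus. Schedule: seeding 17-24 h prior, 75-min 37 °C, 30-min RT dye loading. Signal: Fluo-8 intracellular calcium dye fluorescence, real-time kinetic reads. Read-out: % inhibition from peak post-agonist over basal fluorescence ratio. Benchmarks: vehicle wells and EC80 agonist wells. Replicates: n of 1.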
OXTR potentiator – potentiators of human oxytocin receptor. CHO-OTR cells, Fluo-8 calcium fluorescence, potentiator mode; 0% = oxytocin EC15, 100% = EC100. activation, % at 3 µM. 0.061% of 320,000 active. AID 2445;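 active = activation above that plate's cutoff, the mean activation of tested compounds plus 3 SD, cut at about 6.6% in these data, passing the limit was not always enough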;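 also: 100% uses oxytocin at 75 nM as the full agonist control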
Target sequence (P30559 whole entry, looked up): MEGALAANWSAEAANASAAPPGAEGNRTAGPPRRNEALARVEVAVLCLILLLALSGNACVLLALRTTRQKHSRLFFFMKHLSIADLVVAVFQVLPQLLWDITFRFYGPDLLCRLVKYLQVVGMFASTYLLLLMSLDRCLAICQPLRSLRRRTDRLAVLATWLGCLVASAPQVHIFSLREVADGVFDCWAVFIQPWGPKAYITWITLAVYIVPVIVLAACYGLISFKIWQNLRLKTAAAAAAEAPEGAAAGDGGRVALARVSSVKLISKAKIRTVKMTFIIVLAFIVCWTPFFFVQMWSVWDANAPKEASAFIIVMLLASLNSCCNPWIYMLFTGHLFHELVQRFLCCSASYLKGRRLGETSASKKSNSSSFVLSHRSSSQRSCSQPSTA
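Assay system: CHO-OTR cells, human receptor / Also added: oxytocin at about EC15, sub-maximal agonist stimulus / Dosing: single dose, 3.0 µM nominal final compound concentration / Incubation: 6 min pre-incubation, 100 s read / Technique: Fluo-8 calcium dye fluorescence / Read-out: % activation vs EC15 and EC100 oxytocin / Benchmarks: EC15 oxytocin low, 75 nM oxytocin high / Replicates: singlicate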
V1R ag counter – activates human V1a receptor in oxytocin agonist counter-screen; 0.25% of 320,000 active; activation, % at 3 µM; CHO-V1R cells, Fluo-8 calcium fluorescence, agonist mode; 0% DMSO, 100% 3 nM vasopressin; P37288;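 active = activation above the mean activation of all tested compounds plus 3 SD, per screening run, cut at about 20% in these data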;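 also: signal is peak over basal fluorescence ratio across a 100 second FLIPR read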
OXTR ag – activates the human oxytocin receptor; 0.32% of 320,000 active; activation, % at 3 µM; P30559; AID 2435; CHO-OTR cells, Fluo-8 calcium fluorescence; normalized: DMSO 0%, oxytocin 100%;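 active = activation above the mean of all tested compounds plus 3 SD, cutoff set per screening run, cut at about 20% in these data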;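 also: peak over basal fluorescence ratio from a 100 s FLIPR kinetic read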
TAAR1 ag – agonists of human TAAR1 | activation, % at 3 µM | CHO RD-HGA16 TAAR1, Fluo-8 calcium fluorescence; vehicle wells 0%, saturating PEA agonist 100% | 0.99% of 360,000 active;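 active = activation above the mean activation of all test compounds in the run plus 3 SD, cut at about 38% in these data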
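System: CHO-derived RD-HGA16 cells with stable Gα16 and human TAAR1. Times: 17-24 h plating, Fluo-8 75 min 37 °C, 30 min RT. Measured by: calcium-sensitive Fluo-8 signal, excitation 470-495, emission 515-575 nm. Read-out basis: % activation relative to PEA EC100 response. Control set: DMSO and PEA EC100. Repeats: no replicates (n 1).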
* hit, by the source's call; nt = no result given. Compounds with a hit are over-represented: about 2.3% of the library has one in this group of screens.

SMILES	TAAR1 antag	OXTR potentiator	V1R ag counter	OXTR ag	TAAR1 ag
COc1ccccc1N1CN(Cc2ccccc2)CNC1=S	-12	-2	-1	0	0
Fc1ccccc1CNc1nc(NCC2CC2)nc2ccsc12	44	nt	nt	nt	38*
Cc1cc(C)cc(Cn2c3ccc(NC(=O)NCCc4cccs4)cc3c(=O)n2C)c1	59*	nt	nt	nt	42*
Cc1ccc(NC(=O)c2oc3ccc(S(=O)(=O)N4CCOCC4)cc3c2C)c(C)c1	37	-7	1	0	10
CCCCNc1c(-c2ccc(SC(C)CC)cc2)nc2ccc(Cl)cn12 (centres undefined)	-6	nt	nt	nt	-1
COc1cc(-c2cc(C(=O)N3CCN(c4ccccn4)CC3)c3ccccc3n2)cc(OC)c1OC	50*	1	-1	-2	16
O=C(NCCc1ccccc1)C1(c2ccccc2)CCCC1	-5	1	-2	-2	23
COc1ccc(S(=O)(=O)Cc2ccc(C(=O)N3CCN(c4cc(Cl)ccc4C)CC3)o2)cc1	49*	-5	2	0	1
COc1ccc(S(=O)(=O)NCC2CCCN(Cc3cccnc3)C2)cc1 (centres undefined)	28	-7	0	0	-1
Cc1nn(C)c(C)c1NC(=O)COc1ccccc1C#N	5	1	0	1	6
COCCCNC(=O)C(=O)NC1CCCCC1C (centres undefined)	13	-2	-1	-1	0
COc1cc(-c2cnc3c(NC(C)=O)cc(-c4cccc(C(=O)NCCO)c4)cn23)cc(OC)c1OC	13	nt	nt	nt	4
O=C(Cc1cccs1)NCCSc1c(-c2ccc(Cl)cc2)[nH]c2ccccc12	49*	-4	-1	0	1
COc1ccc(NC(=O)Nc2nc(C(N)Cc3ccc(C(F)(F)F)cc3)cs2)cc1 (centres undefined)	50*	nt	nt	nt	40*
CCN1CCCC1CNC(=O)C(=O)Nc1ccccc1 (centres undefined)	-18	-3	1	2	6
COc1cccc(CC2CC(=O)N(c3ccc4c(C)cc(=O)oc4c3)C2=O)c1 (centres undefined)	-10	-1	0	-1	1
CCn1nc(C(=O)N2CCc3ccccc3C2)c2ccccc2c1=O	-15	-2	-1	-1	4
COc1ccc(-c2cc(C(=O)N3CCCCCC3)c3ccccc3n2)c(OC)c1	35	-6	-1	-1	1
O=C(CN1CCOCC1)Nc1scc2c1c(=O)oc1ccccc12	53*	-6	-2	0	16
CCCCC(CC)CNC(=O)C1CC=CCC1C(=O)O (centres undefined)	4	1	0	-1	37*
COc1ccc2c(COC(=O)c3cccc(S(=O)(=O)NCC(C)C)c3)cc(=O)oc2c1	65*	-28	7	7	10
NC(Cc1ccc(C(F)(F)F)cc1)c1csc(Nc2ccccn2)n1 (centres undefined)	8	nt	nt	nt	46*
Cc1ccc(CNC(=O)c2cccc3c2C(=O)c2ccc(N4CCOCC4)cc2S3(=O)=O)cc1	40	-6	2	1	23
COC(=O)COc1ccc2oc(=O)cc(-c3cc4cccc(OC)c4o3)c2c1	9	-17	0	-2	4
COc1cc(C(C(=O)NC2CCCC2)N(C(=O)c2snc(C(N)=O)c2N)C2CCCC2)cc(OC)c1OC (centres undefined)	-24	0	0	0	6
SMILES	TAAR1 antag	OXTR potentiator	V1R ag counter	OXTR ag	TAAR1 ag
CCOc1cccc(-c2c(C(=O)N/N=C/c3ccc(C)s3)nnn2-c2nonc2N)c1	-13	-4	9	3	53*
COc1ccc(-n2nc(C(=O)NCC(=O)NCCc3ccc(OC)c(OC)c3)c3ccccc3c2=O)cc1	38	3	-1	-1	20
Cc1nc2ccccc2c2c1C(=O)NC2=O	nt	-9	2	0	nt
CCN1C(=O)/C(=C/c2ccc(N3CCCC3)cc2)NC1=S	82*	-20	91*	110*	84*
O=C(CCN1C(=O)/C(=C/c2cccs2)SC1=S)Nc1ccccn1	50*	-9	5	2	33
O=C1SCCC1NS(=O)(=O)c1ccc([N+](=O)[O-])cc1 (centres undefined)	-19	26*	2	1	1
COC(=O)c1cc2c(ccn2-c2ccc(F)cc2)n1C(C)C	-31	-6	4	-1	39*
CCOC(=O)Cn1nc(-c2ccccc2)c2cnc3ccc(C)cc3c21	49*	-2	0	-1	4
COc1ccc(/C=C(\NC(=O)c2ccc([N+](=O)[O-])cc2)C(=O)N2CCOCC2)cc1	9	-5	2	-1	6
CSC1=NSC2=NC(=O)/C(=C/c3coc4ccccc4c3=O)C(=N)N12	104*	-12	88*	176*	375*
Cc1ccc(S(=O)(=O)N2CCC(C(=O)NCCCN3CCOCC3)CC2)cc1	2	-2	6	1	2
COc1ccc(N(C)S(=O)(=O)c2cccc(C(=O)OCC(=O)N(C)c3ccccc3)c2)cc1	56*	-10	7	12	16
COc1cc(OC)c(/C=C2\SC(=O)N(CC(=O)Nc3ccccc3F)C2=O)c(OC)c1	-14	-9	0	0	4
CCN(CC)C(=O)CSc1nnc(-c2cc(-c3ccc(Cl)cc3)nc3ccccc23)o1	-10	-6	1	1	3
COC(=O)c1ccc(NC(=S)Nc2ccccc2)cc1	-6	0	1	1	3
CCc1ccc(-c2nc(CN3CCC(C(=O)N4CCN(c5ccccc5)CC4)CC3)c(C)o2)cc1	-3	-11	34*	29*	28
O=C(CN1C(=O)NC2(CCCCCC2)C1=O)N1CCCCC1	5	0	0	1	4
COc1ccc(S(=O)(=O)CCc2nnc(NC(=O)c3ccc(F)cc3)s2)cc1	-5	-3	0	0	0
CCOC(=O)N1CCN(C(=O)CS(=O)(=O)c2cn(Cc3ccc(F)cc3)c3ccccc23)CC1	-7	-6	2	3	3
COc1ccc(NC(=O)Nc2ccc3c(c2)N(C)C(=O)CS3)cc1Cl	63*	-32	11	9	25
CN(C)CCCN(C(=O)COc1ccc(Cl)cc1)c1nc2ccc(F)cc2s1	5	-25	6	19	41*
Cc1ccc(N2CN(Cc3ccco3)CNC2=S)cc1	2	11	-1	0	7
CCc1c(C)sc(NC(=O)c2cc(-c3ccc(OC)c(OC)c3)on2)c1C#N	-1	-17	1	0	8
Cc1ccc(NC(=O)Nc2nnc([C@@H]3C[C@H](O)[C@@H](CO)O3)s2)cc1	-13	nt	nt	nt	4
O=C(CC1Oc2ccccc2NC1=O)NCCc1ccccc1 (centres undefined)	16	-3	0	0	66*
Cc1ccc(CN(C)C[C@H]2OCc3cnnn3CCCC(=O)N([C@H](C)CO)C[C@@H]2C)cc1	-8	nt	nt	nt	0
Cn1c(N2CCN(C(c3ccccc3)c3ccccc3)CC2)nc2ccccc21	50*	-6	1	-2	1

Source: PubChem (The Scripps Research Institute Molecular Screening Center)
